HKDC1 activator – HKDC1 (human) hexokinase activation; recombinant HKDC1, G6PDH/diaphorase resazurin fluorescence; active compounds read low; Q2TB90; AID 493187; activity change, negative = activation, % at 20 µM; actives 0.056% (n = 340,000);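 active = activation of 40% or more at 20 µM, a change of -40% or lower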
Target sequence (Q2TB90 whole entry, looked up): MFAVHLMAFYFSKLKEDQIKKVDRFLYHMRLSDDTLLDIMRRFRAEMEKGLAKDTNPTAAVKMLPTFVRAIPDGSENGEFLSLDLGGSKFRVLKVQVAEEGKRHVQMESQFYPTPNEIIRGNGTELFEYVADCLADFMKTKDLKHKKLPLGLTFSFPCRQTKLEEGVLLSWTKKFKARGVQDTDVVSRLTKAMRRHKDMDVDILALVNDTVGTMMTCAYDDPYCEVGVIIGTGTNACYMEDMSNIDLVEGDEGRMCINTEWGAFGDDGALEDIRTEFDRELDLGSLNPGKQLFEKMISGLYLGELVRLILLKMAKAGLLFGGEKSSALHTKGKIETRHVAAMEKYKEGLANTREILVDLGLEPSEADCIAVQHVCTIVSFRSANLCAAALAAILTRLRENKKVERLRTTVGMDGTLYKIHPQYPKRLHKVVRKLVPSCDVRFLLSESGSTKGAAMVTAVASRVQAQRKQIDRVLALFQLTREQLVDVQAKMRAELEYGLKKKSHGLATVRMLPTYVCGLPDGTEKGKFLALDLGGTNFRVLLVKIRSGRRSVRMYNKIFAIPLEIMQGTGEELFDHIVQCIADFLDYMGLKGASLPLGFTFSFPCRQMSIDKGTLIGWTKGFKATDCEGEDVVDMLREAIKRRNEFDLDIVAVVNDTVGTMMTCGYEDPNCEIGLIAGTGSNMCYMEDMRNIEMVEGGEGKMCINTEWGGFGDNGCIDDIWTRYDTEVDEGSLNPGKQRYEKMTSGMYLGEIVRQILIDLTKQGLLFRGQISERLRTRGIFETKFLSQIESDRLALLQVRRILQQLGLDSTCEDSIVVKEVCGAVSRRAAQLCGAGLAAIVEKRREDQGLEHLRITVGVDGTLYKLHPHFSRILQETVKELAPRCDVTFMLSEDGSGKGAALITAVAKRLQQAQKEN
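Signal: coupled resazurin-to-resorufin fluorescence, Ex 525/Em 613 nm. Test system: in-house human HKDC1 enzyme, G6PDH and diaphorase coupling enzymes. Quantity: HKDC1 5 µg/mL. Timing: 90 min reaction at room temperature, dark.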
* = called active by the depositor. These entries were drawn from the full list.

SMILES	HKDC1 activator
O=C1NC(=S)N(c2ccc(F)cc2)C(=O)/C1=C\c1ccoc1	50.9
Cc1ccc2c(C)c3ccc4ccccc4c3c[n+]2c1	-52.8*
N#CC(C#N)=Cc1ccc(C=C(C#N)C#N)cc1	37.6
COC(=O)C1=C(C(=O)OC)SC2(S1)C(C(=O)OC)=C(C(=O)OC)Sc1c2ssc1=O	-108.7*
Cc1cc(/C=C2\C(=O)NC(=O)N(c3ccc(Cl)cc3)C2=O)c(C)n1-c1sc2c(c1C#N)CCCC2	68.9
CC[C@H](C)/C=C(C)/C=C/C1=CC2=C(Cl)C(=O)[C@@](C)(OC(C)=O)C(=O)C2=CO1	62.8
Cn1c(=O)c2c(nc(N/N=C/c3c(O)n(C4CCCCC4)c(=S)[nH]c3=O)n2C)n(C)c1=O	-46.3*
COc1ccc(OC)c(N2C(=O)/C(=C/c3ccco3)C(=O)NC2=S)c1	82.3
O=c1c2ccccc2[se]n1-c1ccccc1	-115.9*
O=C1C=CC(=O)C=C1	48.3
O=C(O)CC1OCC=C2CN3CCC45C6=CC(=O)C(=O)C([N+](=O)[O-])=C6NC4C1C2CC35 (centres undefined)	42.5
CCOC(=O)c1c(-n2c(C)cc(/C=C3\C(=O)NC(=O)N(C)C3=O)c2C)sc2c1CCCC2	51.2
CCn1nc(-c2ccccc2)nc2c(=O)n(C)c(=O)nc1-2	-83.0*
O=c1[nH]c(O)c(/C=C2/C=CC(c3cc(Cl)ccc3Cl)=N2)c(=O)[nH]1	40.4
O=C1CC=C2C3CC4N(CCC45c4cc(O)c(O)cc4N1C25)CC3=CCBr (centres undefined)	44.6
NC(=O)c1ccc(N=Cc2c(O)n(Cc3ccco3)c(=O)[nH]c2=O)cc1	36.2
COc1ccc(/C=C2\C(=O)NC(=S)N(C)C2=O)cc1C	36.4
COC(=O)C1CN(C#N)N(c2ccc(Cl)cc2)C12c1ccccc1-c1ccccc12 (centres undefined)	87.2
N#CC1=C(N)Oc2c(c(=O)sc3ccccc23)C1c1ccncc1 (centres undefined)	-57.7*

Screening data from PubChem BioAssay.
